Experimental data taken from ChEMBL document CHEMBL3351938, “C5-Alkyl-2-methylurea-Substituted Pyridines as a New Class of Glucokinase Activators” (ACS Med Chem Lett, 2014).
Converted amounts (≈) assume the structure as drawn.

What was measured:
[1] = Drug metabolism in human liver microsomes assessed as compound turnover at 1 uM after 30 mins; format: ADME; settings: read-out: Drug metabolism
In short: (§1)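 Test compound at 1 μM initial concentration was incubated with 0.25 mg/mL rat or human liver microsomes for 30 min at 37 °C; percent turnover is the percentage of parent metabolized.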

[2] = Drug metabolism in rat liver microsomes assessed as compound turnover at 1 uM after 30 mins; format: ADME; settings: read-out: Drug metabolism; in short: as §1
Hexokinase-4 [3] = biological target: T1, Hexokinase-4 (Homo sapiens, UniProt P35557); experiment: Activation of human recombinant Glucokinase measured over 5 mins by G6-PD coupled assay in presence of 5 mM glucose
T1 sequence (P35557 whole entry): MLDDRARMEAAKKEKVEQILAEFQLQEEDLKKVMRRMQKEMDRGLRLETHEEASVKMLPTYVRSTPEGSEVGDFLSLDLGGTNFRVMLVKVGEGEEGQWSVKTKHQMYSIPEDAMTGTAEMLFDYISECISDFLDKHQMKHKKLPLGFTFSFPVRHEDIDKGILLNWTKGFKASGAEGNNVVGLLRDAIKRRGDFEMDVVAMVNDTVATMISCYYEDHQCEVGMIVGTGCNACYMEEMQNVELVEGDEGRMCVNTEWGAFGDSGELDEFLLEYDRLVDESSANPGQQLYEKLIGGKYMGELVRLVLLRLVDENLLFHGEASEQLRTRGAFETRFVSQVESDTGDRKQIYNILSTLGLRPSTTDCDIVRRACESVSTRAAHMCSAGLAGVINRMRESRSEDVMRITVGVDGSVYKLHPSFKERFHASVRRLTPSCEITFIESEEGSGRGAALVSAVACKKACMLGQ
In short: (§2)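 Recombinant human GK; glucose held at 5 mM for EC₅₀ determination; run in duplicate (n = 2).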

[4] = Volume of distribution at steady state in mouse at 1 mg/kg, iv; format: ADME, organism-based; parameters: dose 1 mg/kg, route intravenous; settings: in vivo, read-out: Vdss
In short: (§3)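 Mice: IV dose 1 mg/kg, n = 3; PO dose 10 mg/kg, n = 3.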

[5] = AUC in rat at 10 mg/kg, po; format: ADME, organism-based; parameters: dose 10 mg/kg, route oral; settings: plasma
In short: (§4)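 Rats: IV dose 1 mg/kg, n = 3; PO dose 10 mg/kg, n = 3.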

[6] = Half life in mouse at 1 mg/kg, iv; format: ADME, organism-based; parameters: dose 1 mg/kg, route intravenous; settings: in vivo; in short: as §3
Mus musculus [7] = experiment: Antidiabetic activity in C57Bl/6 mouse assessed as reduction in plasma glucose level at 30 mg/kg, po administered 30 mins prior glucose challenge measured 1.5 to 2 hrs post dose by oral glucose tolerance test; format: functional
In short: (§5)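 Oral dose–response OGTT in C57Bl/6 mice at 3, 10 and 30 mg/kg; blood glucose area-under-curve assessed; significance versus vehicle by two-way ANOVA.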

[8] = Clearance in rat at 1 mg/kg, iv; format: ADME, organism-based; parameters: dose 1 mg/kg, route intravenous; settings: in vivo; in short: as §4
[9] = Drug metabolism in human primary hepatocytes; format: ADME, cell-based, Hepatocyte; settings: read-out: Drug metabolism
[10] = Solubility of the compound in PBS buffer at 7.4; format: physicochemical; settings: pH 7.4
[11] = AUC in mouse at 10 mg/kg, po; format: ADME, organism-based; parameters: dose 10 mg/kg, route oral; settings: plasma; in short: as §3
[12] = Oral bioavailability in rat at 10 mg/kg; format: ADME, organism-based; settings: in vivo; in short: as §4
Mus musculus [13] = experiment: Antidiabetic activity in C57Bl/6 mouse assessed as reduction in blood glucose AUC at 3 mg/kg, po administered 30 mins prior glucose challenge by oral glucose tolerance test; format: functional; parameters: scale not given: the % may be the effect or the level left; in short: as §5
[14] = Oral bioavailability in mouse at 10 mg/kg; format: ADME, organism-based; settings: in vivo; in short: as §3
[15] = Half life in rat at 1 mg/kg, iv; format: ADME, organism-based; parameters: dose 1 mg/kg, route intravenous; settings: in vivo; in short: as §4
[16] = Volume of distribution at steady state in rat at 1 mg/kg, iv; format: ADME, organism-based; parameters: dose 1 mg/kg, route intravenous; settings: in vivo, read-out: Vdss; in short: as §4
Mus musculus [17] = experiment: Antidiabetic activity in C57Bl/6 mouse assessed as reduction in blood glucose AUC at 10 mg/kg, po administered 30 mins prior glucose challenge by oral glucose tolerance test; format: functional; parameters: scale not given: the % may be the effect or the level left; in short: as §5
[18] = Clearance in mouse at 1 mg/kg, iv; format: ADME, organism-based; parameters: dose 1 mg/kg, route intravenous; settings: in vivo; in short: as §3
Hexokinase-4 [19] = biological target: T1, Hexokinase-4; experiment: Activation of human recombinant Glucokinase measured over 5 mins by G6-PD coupled assay in presence of 5 mM glucose and 4% HSA; in short: as §2
[20] = Half life in rat at 0.5 mg/kg, iv; format: ADME, organism-based; parameters: dose 0.5 mg/kg, route intravenous; settings: in vivo
Mus musculus [21] = experiment: Hypoglycemic activity in fed C57Bl/6 mouse assessed as change in blood glucose level at 10 to 30 mg/kg, po followed by food withdrawal for 4 hrs measured 30 to 240 mins post dose by normoglycemic glucose lowering test; format: ADME, organism-based; parameters: route oral; settings: in vivo
In short: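 Fed male C57Bl/6 mice dosed orally with vehicle or compound (10 or 30 mg/kg) without glucose challenge, then food removed for 4 h; blood glucose sampled at various time points; two-way ANOVA versus vehicle.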

Mus musculus [22] = experiment: Antidiabetic activity in fasted ob/ob mouse assessed as reduction in blood glucose AUC at 10 mg/kg, po administered 30 mins prior glucose challenge by oral glucose tolerance test relative to control; format: functional; parameters: scale not given: the % may be the effect or the level left
In short: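 OGTT in fasted ob/ob mice with oral doses of 0.3, 1, 3 and 10 mg/kg; blood glucose AUC compared to vehicle by two-way ANOVA.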

[23] = Plasma protein binding in mouse; format: ADME; settings: read-out: PPB (converted)
[24] = AUC in rat at 2 mg/kg, po; format: ADME, organism-based; parameters: dose 2 mg/kg, route oral; settings: plasma
Canis familiaris [25] = experiment: Clearance in dog at 0.5 mg/kg, iv; settings: in vivo
Canis familiaris [26] = experiment: Oral bioavailability in dog at 2 mg/kg; settings: in vivo
[27] = Plasma protein binding in human; format: ADME, cell-free; settings: read-out: PPB (converted)
[28] = AUC in mouse at 5 mg/kg, po; format: ADME, organism-based; parameters: dose 5 mg/kg, route oral; settings: plasma
[29] = Plasma protein binding in rat; format: ADME, cell-free; settings: read-out: PPB
Canis familiaris [30] = experiment: AUC in dog at 2 mg/kg, po; settings: in vivo
[31] = Oral bioavailability in mouse at 5 mg/kg; format: ADME, organism-based; settings: in vivo
[32] = Clearance in rat at 0.5 mg/kg, iv; format: ADME, organism-based; parameters: dose 0.5 mg/kg, route intravenous; settings: in vivo
[33] = Volume of distribution at steady state in rat at 0.5 mg/kg, iv; format: ADME, organism-based; parameters: dose 0.5 mg/kg, route intravenous; settings: in vivo, read-out: Vdss
[34] = Permeability across pig LLC-PK cells; format: ADME, cell-based, Sus scrofa; settings: LLC-PK1, read-out: permeability
[35] = Half life in dog at 0.5 mg/kg, iv; settings: in vivo
[36] = Volume of distribution at steady state in dog at 0.5 mg/kg, iv; settings: in vivo, read-out: Vdss
[37] = Oral bioavailability in rat at 2 mg/kg; format: ADME, organism-based; settings: in vivo

| metabolised at 0.5 h, 1 µM [1] [%] | metabolised at 0.5 h, 1 µM [2] [%] | EC50 (Hexokinase-4 [3]) [nM] | Structure (SMILES) | further results |
| --- | --- | --- | --- | --- |
| – | – | 120 | CCn1nccc1Oc1cc(C[C@H]2CC[C@@H](O)CC2)cnc1NC(=O)NC | – |
| – | – | 110 | CCn1nccc1Oc1cc(C[C@H]2CC[C@](C)(O)CC2)cnc1NC(=O)NC | – |
| 23 | 41 | 110 | CCc1ncccc1Oc1cc(CCCCOC)cnc1NC(=O)NC | – |
| 20 | 33 | 350 | CCc1ncccc1Oc1cc(CCCCO)cnc1NC(=O)NC | – |
| – | – | 820 | CCn1nc(COC)cc1Oc1cc(CC2CCOCC2)cnc1NC(=O)NC | – |
| 10 | 10 | 370 | CCn1nccc1Oc1cc(CCCC(C)(C)O)cnc1NC(=O)NC | – |
| 31 | 17 | 110 | CCc1ncccc1Oc1cc(CCCC(C)(C)O)cnc1NC(=O)NC | – |
| – | – | 290 | CCc1ncccc1Oc1cc(CC2CCOCC2)cnc1NC(=O)NC | – |
| – | – | 490 | CCn1nccc1Oc1cc(C[C@H]2CCO[C@H](COC)C2)cnc1NC(=O)NC | – |
| 10 | 10 | 1590 | CCc1ncccc1Oc1cc(CCO)cnc1NC(=O)NC | – |
| – | – | 530 | CCn1nccc1Oc1cc(C[C@H]2C[C@@H](O)C2)cnc1NC(=O)NC | – |
| – | – | 7980 | CCn1nccc1Oc1cc(CN2CCOCC2)cnc1NC(=O)NC | – |
| – | – | 16800 | CCn1nccc1Oc1cc(C(O)C2CCOCC2)cnc1NC(=O)NC (centres undefined) | – |

Continued, molecule first:

| Structure (SMILES) | metabolised at 0.5 h, 1 µM [1] [%] | metabolised at 0.5 h, 1 µM [2] [%] | EC50 (Hexokinase-4 [3]) [nM] | further results |
| --- | --- | --- | --- | --- |
| CCOCCc1cnc(NC(=O)NC)c(Oc2cccnc2CC)c1 | 21 | 76 | 590 | – |
| CCn1nccc1Oc1cc(CC2CCOCC2)cnc1NC(=O)NC | 10 | 25 | 350 | Vd [4]: 1.5 L/kg; AUC [5]: 3.51 µM·h; half-life [6]: 43.2 min; Activity (Mus musculus [7]): 77 mg/dL; clearance [8]: 25 mL/min/kg; metabolised [9]: 15%; solubility [10]: 718 µg/mL (≈ 2000 µM); AUC [11]: 13.3 µM·h; bioavailability [12]: 19%; Activity (Mus musculus [13]): 15%; bioavailability [14]: 81%; half-life [15]: 24.6 min; Vd [16]: 0.8 L/kg; Activity (Mus musculus [17]): 32%; clearance [18]: 28.3 mL/min/kg |
| CCn1nccc1Oc1cc(C[C@H]2C[C@@](C)(O)C2)cnc1NC(=O)NC | – | – | 710 | – |
| CCn1nccc1Oc1cc(C[C@H]2CC[C@H](O)CC2)cnc1NC(=O)NC | – | – | 68 | – |
| CCc1ncccc1Oc1cc(CCCOC)cnc1NC(=O)NC | – | – | 440 | – |
| CCn1nccc1Oc1cc(C[C@H]2C[C@H](O)C2)cnc1NC(=O)NC | – | – | 500 | – |
| CNC(=O)Nc1ncc(CC2CCOCC2)cc1Oc1ccnn1C(C)C | – | – | 2760 | – |
| CCc1ncccc1Oc1cc(CC(C)C)cnc1NC(=O)NC | 56 | 95 | 120 | – |
| CCn1nccc1Oc1cc(C[C@H]2CC[C@@](C)(O)CC2)cnc1NC(=O)NC | – | – | 97 | – |
| CCn1nccc1Oc1cc(C[C@H]2C[C@](C)(O)C2)cnc1NC(=O)NC | – | – | – | EC50 (Hexokinase-4 [19]): 280 nM; half-life [20]: 120 min; Activity (Mus musculus [21]): Non-toxic; Activity (Mus musculus [22]): 43%; fraction unbound [23]: 0.44; AUC [24]: 0.39 µM·h; CL (Canis familiaris [25]): 0.64 L/h/kg; F (Canis familiaris [26]): 72%; fraction unbound [27]: 0.44; AUC [28]: 6.84 µM·h; fraction unbound [29]: 0.5; AUC (Canis familiaris [30]): 6.4 µM·h; bioavailability [31]: 44%; clearance [32]: 26.7 mL/min/kg; Vd [33]: 0.8 L/kg; Papp [34]: 32.4 ×10⁻⁶ cm/s; half-life [35]: 330 min; Vd [36]: 2.2 L/kg; bioavailability [37]: 9% |
| CCc1ncccc1Oc1cc(CC2CCCCC2)cnc1NC(=O)NC | 99 | 95 | 14 | – |
| CCn1nccc1Oc1cc(CCCCOC)cnc1NC(=O)NC | 10 | 31 | 460 | – |
| CCn1nccc1Oc1cc(C[C@@H]2CCO[C@@H](COC)C2)cnc1NC(=O)NC | – | – | 350 | – |
